# Measured values of several laboratories.
# Lines come from different studies, so protocols differ.
# Target: Cannabinoid receptor 2 (CNR2, Homo sapiens, UniProt P34972)
Compound,test,conditions,quantity,value
COc1cccc2c(C(=O)c3cccc4ccccc34)cn(CCN3CCOCC3)c12,"ligand displacement, radioligand","1 µM, cell membranes",inhibition,100%
CCOC(=O)C(CC)(CCCSCCOCCOCCOCCOCCNC(=O)OC(C)(C)C)NC(=O)c1ccc(C2CC2)c(Cc2ccc(F)cc2)n1 (centres unmarked),"cAMP, agonist",,Emax,91%
COc1ccc(S(=O)(=O)N2CCCCC2)cc1C,"ligand displacement, radioligand",10 µM,inhibition,< 30%
CN(CCN1CCC(OC(=O)Nc2ccccc2-c2ccccc2)CC1)C(=O)c1ccc(CN2CCC(C(N)=O)CC2)cc1,"ligand displacement, radioligand",1 µM,inhibition,-2%
Clc1ccc2c(C3CCN(CCc4c[nH]c5ccccc45)CC3)c[nH]c2c1,"ligand displacement, radioligand",10 µM,inhibition,11%
COCc1c(-c2cc3cc(C)cc(OC)c3s2)c2c(N)ncnn2c1CN1CCNC(=O)C1,"ligand displacement, radioligand",10 µM,inhibition,2%
CCOC(=O)C(CC)(CCCSCCOCCOCCNc1ccc([N+](=O)[O-])c2nonc12)NC(=O)c1ccc(C2CC2)c(Cc2ccc(F)cc2)n1 (racemic),"cAMP, agonist",,Emax,100%
O=C(Nc1cccnn1)N1CCN([C@@H]2CCOc3cc(C(F)(F)F)ccc32)CC1,ligand displacement,20 µM,inhibition,23%
